Drawing on ChEMBL document CHEMBL1132277, “Probing the binding of indolactam-V to protein kinase C through site-directed mutagenesis and computational docking simulations” (J Med Chem, 1999), this text covers Ki for one compound.

Assay [1] has as its target T1, Protein kinase C delta type (Mus musculus, UniProt P28867). The assay can be described thus: Binding of Indolactam-V(ILV) to mutant Protein kinase C delta C1b domain (Pro11 to Gly). The method, boiled down: (§1)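 GST fusions of PKCδ C1b domains (wild type or point mutants) expressed in E. coli, used purified or as total lysates. Incubated 5 min at 18 °C with [3H]PDBu, phosphatidylserine, 1 mM EGTA and varying unlabelled (–)-ILV. Bound ligand separated by 35% poly(ethylene glycol) precipitation and centrifugation, then supernatant and pellet counted. Final ligand concentrations used in calculations. Where [3H]PDBu binding was insufficient, ILV affinity was left undetermined.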

Assay [2] concerns the target T1, Protein kinase C delta type. Kind of assay: Binding of Indolactam-V(ILV) to mutant Protein kinase C delta C1b domain (Thr12 to Gly). The gist of the method: as §1
Assay [3] shares this target. Kind of assay: Binding of Indolactam-V(ILV) to mutant Protein kinase C delta C1b domain (Gln27 to Val). The gist of the method:
as §1

The target is the same in assay [4]. The assay can be described thus: Binding of Indolactam-V(ILV) to mutant Protein kinase C delta C1b domain (Leu20 to Gly). The gist of the method:
as §1

The target is the same in assay [5]. The assay can be described thus: Binding of Indolactam-V(ILV) to mutant Protein kinase C delta C1b domain (Phe13 to Gly). The gist of the method:
as §1

The target is the same in assay [6]. The assay can be described thus: Binding of Indolactam-V(ILV) to mutant Protein kinase C delta C1b domain (Tyr8 to Gly). The method, boiled down: as §1
For assay [7] the target is unchanged. Kind of assay: Binding of Indolactam-V(ILV) to wild-type Protein kinase C delta C1b domain. The method, boiled down: as §1

T1 sequence (P28867 whole entry, the tested form may be a part): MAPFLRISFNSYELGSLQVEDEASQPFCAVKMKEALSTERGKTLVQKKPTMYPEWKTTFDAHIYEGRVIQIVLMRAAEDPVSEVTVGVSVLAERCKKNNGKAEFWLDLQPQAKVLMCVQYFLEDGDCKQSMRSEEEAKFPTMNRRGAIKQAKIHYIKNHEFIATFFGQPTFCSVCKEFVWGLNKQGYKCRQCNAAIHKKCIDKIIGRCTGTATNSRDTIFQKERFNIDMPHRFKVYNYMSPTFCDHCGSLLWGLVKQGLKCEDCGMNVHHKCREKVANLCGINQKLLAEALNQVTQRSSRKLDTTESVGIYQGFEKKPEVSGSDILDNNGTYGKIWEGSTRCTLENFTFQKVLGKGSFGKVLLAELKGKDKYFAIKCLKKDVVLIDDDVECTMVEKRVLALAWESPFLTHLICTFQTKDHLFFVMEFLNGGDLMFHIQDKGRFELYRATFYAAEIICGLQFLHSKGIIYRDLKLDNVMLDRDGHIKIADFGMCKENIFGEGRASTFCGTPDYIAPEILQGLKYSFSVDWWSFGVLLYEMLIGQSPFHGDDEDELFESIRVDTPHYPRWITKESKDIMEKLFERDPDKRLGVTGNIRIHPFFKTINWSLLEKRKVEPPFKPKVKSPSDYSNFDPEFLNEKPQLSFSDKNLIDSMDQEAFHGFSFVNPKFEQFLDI

`CC(C)[C@H]1C(=O)N[C@H](CO)Cc2c[nH]c3cccc(c23)N1C` [INDOLACTUM]: the Ki worked out at 7080 nM in assay [1]; 25.3 nM in assay [2]; 1100 nM in assay [3]; 66.2 nM in assay [4]; 10.9 nM in assay [5]; 658 nM in assay [6]. This compound registered a Ki in assay [7] of 2.01 nM.
